The values that follow come from ChEMBL document CHEMBL2434871, “Discovery of a potent dual EGFR/HER-2 inhibitor L-2 (selatinib) for the treatment of cancer” (Eur J Med Chem, 2013).

pIC50: −log10 of the molar value.

For data set [1], the target named is Receptor tyrosine-protein kinase erbB-2 (Homo sapiens, UniProt P04626). In words: Inhibition of HER-2 (unknown origin) using poly-(Glu4-Tyr) as substrate after 1 hr by ELISA-based spectrophotometry. A digest of the protocol: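 ELISA on plates pre-coated with poly(Glu,Tyr 4:1) substrate. Serially diluted compounds plus ATP were added in 50 mM HEPES pH 7.4 containing 20 mM MgCl₂, 0.2 mM MnCl₂, 0.1 mM Na₃VO₄ and 1 mM DTT. Phosphotyrosine was detected with anti-phosphotyrosine antibody PY99 (1:500), then HRP anti-mouse IgG, then o-phenylenediamine/H₂O₂ at pH 5.5.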
(In an ELISA, binding on a coated surface is turned into a signal by an enzyme label.)

In data set [2] the target is Epidermal growth factor receptor (Homo sapiens, UniProt P00533). As to the kind of experiment: Inhibition of EGFR (unknown origin) using poly-(Glu4-Tyr) as substrate after 1 hr by ELISA-based spectrophotometry.
In data set [3] the test system is NCI-N87. As to the kind of experiment: Antitumor activity against human NCI-N87 cells xenografted in BALB/c athymic mouse assessed as tumor regression at 200 mg/kg, po qd after 28 days relative to vehicle-treated control. The class given is functional. The following applies: NCI-N87, 672 h, read-out: TGI. The essentials: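 Female BALB/c athymic mice, 4–6 weeks old, received 2 × 10⁶ NCI-N87 or SK-OV-3 cells s.c. in the right flank. At a tumor volume of 100–300 mm³ they were randomized (control n = 10, treated n = 6). Tosylate salt was given at 200 mg/kg qd by oral gavage, and controls received vehicle. Tumor volume was taken as length × width²/2 by caliper. Inhibition = (1 − T/C) × 100% on mean relative tumor volume (RTV). Two-tailed t test.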
For orientation: In xenograft studies the graft and the host belong to different species.

Data set [4] concerns Mus musculus. In words: Toxicity in BALB/c athymic mouse xenografted with human SKOV3 cells assessed as bloody stool at 200 mg/kg, po qd after 4 days. It counts as organism-based, SK-OV-3. The arrangement: dose 200 mg/kg, route oral. The following applies: in vivo, 96 h.
In data set [5] the test system is Mus musculus. In words: Toxicity in BALB/c athymic mouse xenografted with human NCI-N87 cells assessed as bloody stool at 200 mg/kg, po qd after 4 days. It counts as organism-based. On the set-up: dose 200 mg/kg, route oral. Conditions: in vivo, 96 h.
Data set [6] deals with Mus musculus. In words: Toxicity in BALB/c athymic mouse xenografted with human SKOV3 cells assessed as hematuria at 200 mg/kg, po qd after 4 days. It counts as organism-based, SK-OV-3. The arrangement: dose 200 mg/kg, route oral. The following applies: in vivo, 96 h.
For data set [7], the system named is Mus musculus. In words: Toxicity in BALB/c athymic mouse xenografted with human NCI-N87 cells assessed as hematuria at 200 mg/kg, po qd after 4 days. The class given is organism-based. The following applies: in vivo, 96 h. The arrangement: dose 200 mg/kg, route oral.
Data set [8] has as its system Mus musculus. As to the kind of experiment: Toxicity in BALB/c athymic mouse xenografted with human SKOV3 cells assessed as weight loss at 200 mg/kg, po qd after 4 days. The class given is organism-based, SK-OV-3. The arrangement: dose 200 mg/kg, route oral. The following applies: in vivo, 96 h.
For data set [9], the system named is Mus musculus. In words: Toxicity in BALB/c athymic mouse xenografted with human NCI-N87 cells assessed as weight loss at 200 mg/kg, po qd after 4 days. It counts as organism-based. The arrangement: dose 200 mg/kg, route oral. Conditions: in vivo, 96 h.
For a further data set, the system named is BT-474. As to the kind of experiment: Cytotoxicity against human BT474 cells after 72 hrs by SRB assay. The class given is functional, cell-based. The following applies: BT-474, 72 h.
Data set [10] has as its system NCI-N87. In words: Cytotoxicity against human NCI-N87 cells after 72 hrs by SRB assay. The class given is functional, cell-based. The following applies: NCI-N87, 72 h. A general note: The SRB assay estimates cell density from bound dye.
Data set [11] is described as follows: Aqueous solubility of the compound at 25 degC by shake-flask method. The class given is physicochemical. The following applies: unbuffered water.
The next data set relates to SK-OV-3. As to the kind of experiment: Antitumor activity against human SKOV3 cells xenografted in BALB/c athymic mouse assessed as tumor regression at 200 mg/kg, po qd after 21 days relative to vehicle-treated control. Conditions: SK-OV-3, po, 504 h, read-out: TGI.
Data set [12] relates to Rattus norvegicus. In words: Elimination half life in Wistar rat at 100 mg/kg, po assessed as lapatinib. It counts as ADME, organism-based. On the set-up: dose 100 mg/kg, route oral. Conditions: in vivo. The essentials: (§1)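 Male Wistar rats (220 ± 10 g), n = 4 per group, given the tosylate salt orally by gavage at 100 mg/kg, suspended in 0.5% sodium carboxymethylcellulose. Blood was sampled at 0.25 to 24 h. Parent compound and the lapatinib metabolite were extracted by C18 solid-phase extraction and analysed by LC/MSn.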

Data set [13] is described as follows: Elimination half life in Wistar rat at 100 mg/kg, po. It counts as ADME, organism-based. The arrangement: dose 100 mg/kg, route oral. Conditions: in vivo, read-out: beta t1/2 (converted). The essentials: as §1
In data set [14] the test system is Rattus norvegicus. As to the kind of experiment: Mean residence time in Wistar rat at 100 mg/kg, po assessed as lapatinib. The class given is ADME, organism-based. The arrangement: dose 100 mg/kg, route oral. Conditions: in vivo. The essentials: as §1
Data set [15] can be described thus: Mean residence time in Wistar rat at 100 mg/kg, po. The class given is ADME, organism-based. On the set-up: dose 100 mg/kg, route oral. Conditions: in vivo. The essentials:
as §1

For data set [16], the system named is Rattus norvegicus. As to the kind of experiment: AUC (0 to infinity) in Wistar rat at 100 mg/kg, po assessed as lapatinib. On the set-up: time infinity, dose 100 mg/kg, route oral. It counts as ADME, organism-based, Plasma. Conditions: in vivo. A digest of the protocol:
as §1

Data set [17] is described as follows: AUC (0 to infinity) in Wistar rat at 100 mg/kg, po. It counts as ADME, organism-based. On the set-up: time infinity, dose 100 mg/kg, route oral. The following applies: plasma. The essentials:
as §1

For data set [18], the system named is Rattus norvegicus. As to the kind of experiment: AUC (0 to t) in Wistar rat at 100 mg/kg, po assessed as lapatinib. The following applies: in vivo. On the set-up: dose 100 mg/kg, route oral. The class given is ADME, organism-based, Plasma. The essentials: as §1
Data set [19] is described as follows: AUC (0 to t) in Wistar rat at 100 mg/kg, po. The class given is ADME, organism-based. On the set-up: dose 100 mg/kg, route oral. The following applies: plasma. A digest of the protocol:
as §1

Data set [20] has as its system Rattus norvegicus. As to the kind of experiment: Cmax in Wistar rat at 100 mg/kg, po assessed as lapatinib. Conditions: in vivo. It counts as ADME, organism-based. On the set-up: dose 100 mg/kg, route oral. The essentials:
as §1

A short description of data set [21]: Cmax in Wistar rat at 100 mg/kg, po. Conditions: in vivo. The class given is ADME, organism-based. The arrangement: dose 100 mg/kg, route oral. A digest of the protocol: as §1
In data set [22] the test system is Rattus norvegicus. As to the kind of experiment: Tmax in Wistar rat at 100 mg/kg, po assessed as lapatinib. The class given is ADME, organism-based. On the set-up: dose 100 mg/kg, route oral. The following applies: in vivo. A digest of the protocol: as §1
A short description of data set [23]: Tmax in Wistar rat at 100 mg/kg, po. It counts as ADME, organism-based. On the set-up: dose 100 mg/kg, route oral. Conditions: in vivo. The essentials: as §1

Chain of Receptor tyrosine-protein kinase erbB-2 (P04626 whole entry): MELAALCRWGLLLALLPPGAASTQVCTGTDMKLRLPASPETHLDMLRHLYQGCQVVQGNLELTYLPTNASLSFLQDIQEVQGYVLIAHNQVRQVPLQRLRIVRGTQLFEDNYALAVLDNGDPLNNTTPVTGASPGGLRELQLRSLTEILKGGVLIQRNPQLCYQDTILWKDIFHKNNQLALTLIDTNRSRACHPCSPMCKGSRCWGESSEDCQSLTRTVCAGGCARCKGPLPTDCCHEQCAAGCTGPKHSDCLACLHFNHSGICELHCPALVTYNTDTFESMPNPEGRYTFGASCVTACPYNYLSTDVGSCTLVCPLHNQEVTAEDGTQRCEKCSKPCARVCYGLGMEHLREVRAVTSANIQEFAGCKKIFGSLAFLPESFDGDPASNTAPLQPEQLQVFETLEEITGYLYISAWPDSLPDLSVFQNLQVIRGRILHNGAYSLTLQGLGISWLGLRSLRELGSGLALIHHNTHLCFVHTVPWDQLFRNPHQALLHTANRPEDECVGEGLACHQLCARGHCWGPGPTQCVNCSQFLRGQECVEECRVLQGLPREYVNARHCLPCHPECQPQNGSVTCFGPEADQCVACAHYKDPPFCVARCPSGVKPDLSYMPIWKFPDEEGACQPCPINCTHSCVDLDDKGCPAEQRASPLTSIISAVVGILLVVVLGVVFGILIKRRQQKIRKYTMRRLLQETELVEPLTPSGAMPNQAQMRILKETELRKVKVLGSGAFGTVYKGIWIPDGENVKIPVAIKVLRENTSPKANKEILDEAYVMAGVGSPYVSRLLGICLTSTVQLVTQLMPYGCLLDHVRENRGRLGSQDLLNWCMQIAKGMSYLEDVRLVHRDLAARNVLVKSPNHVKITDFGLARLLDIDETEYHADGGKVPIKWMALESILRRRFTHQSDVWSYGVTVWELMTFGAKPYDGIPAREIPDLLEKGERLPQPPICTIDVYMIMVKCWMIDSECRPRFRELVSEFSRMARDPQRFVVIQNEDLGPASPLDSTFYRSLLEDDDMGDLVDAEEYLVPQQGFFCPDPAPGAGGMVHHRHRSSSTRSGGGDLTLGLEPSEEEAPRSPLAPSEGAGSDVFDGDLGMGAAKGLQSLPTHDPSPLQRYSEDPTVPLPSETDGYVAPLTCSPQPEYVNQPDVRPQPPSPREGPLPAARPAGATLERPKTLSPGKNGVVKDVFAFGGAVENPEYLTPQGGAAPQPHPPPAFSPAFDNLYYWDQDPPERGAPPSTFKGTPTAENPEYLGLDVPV
Chain of Epidermal growth factor receptor (P00533 whole entry): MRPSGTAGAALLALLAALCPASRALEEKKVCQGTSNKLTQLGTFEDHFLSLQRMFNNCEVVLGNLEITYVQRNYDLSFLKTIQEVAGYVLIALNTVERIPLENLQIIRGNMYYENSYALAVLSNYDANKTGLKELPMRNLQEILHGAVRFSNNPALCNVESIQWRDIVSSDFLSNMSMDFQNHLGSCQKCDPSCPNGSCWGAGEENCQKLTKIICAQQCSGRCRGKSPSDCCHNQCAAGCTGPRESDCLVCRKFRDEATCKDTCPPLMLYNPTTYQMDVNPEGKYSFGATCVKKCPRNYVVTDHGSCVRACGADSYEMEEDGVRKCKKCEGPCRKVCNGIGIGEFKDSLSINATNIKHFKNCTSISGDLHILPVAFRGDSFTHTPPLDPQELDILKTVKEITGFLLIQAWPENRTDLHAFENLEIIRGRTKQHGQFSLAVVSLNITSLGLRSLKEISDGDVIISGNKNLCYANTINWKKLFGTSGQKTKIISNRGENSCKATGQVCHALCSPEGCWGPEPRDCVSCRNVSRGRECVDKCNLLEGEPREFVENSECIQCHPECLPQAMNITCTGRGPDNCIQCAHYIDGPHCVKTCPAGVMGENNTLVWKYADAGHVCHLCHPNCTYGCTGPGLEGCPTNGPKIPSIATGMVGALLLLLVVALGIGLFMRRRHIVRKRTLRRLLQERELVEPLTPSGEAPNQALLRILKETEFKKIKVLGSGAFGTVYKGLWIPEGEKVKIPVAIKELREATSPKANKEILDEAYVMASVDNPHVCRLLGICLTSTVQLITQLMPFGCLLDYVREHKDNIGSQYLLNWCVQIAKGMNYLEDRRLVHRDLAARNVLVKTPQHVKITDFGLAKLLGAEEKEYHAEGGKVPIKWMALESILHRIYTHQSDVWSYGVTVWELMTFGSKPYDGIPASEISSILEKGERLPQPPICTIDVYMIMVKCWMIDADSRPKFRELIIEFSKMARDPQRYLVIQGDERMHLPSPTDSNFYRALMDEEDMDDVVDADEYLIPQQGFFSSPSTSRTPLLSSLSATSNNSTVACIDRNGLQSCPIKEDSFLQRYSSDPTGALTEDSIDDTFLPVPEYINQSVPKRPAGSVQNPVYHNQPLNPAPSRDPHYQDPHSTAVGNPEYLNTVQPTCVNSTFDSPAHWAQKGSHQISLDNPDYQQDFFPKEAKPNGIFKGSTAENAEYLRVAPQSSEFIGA

Take `CS(=O)(=O)NCCNCc1ccc(-c2ccc3ncnc(Nc4ccc(OCc5cccc(F)c5)c(Cl)c4)c3c2)o1`: the pIC50 in data set [1] is 7.80; in [2] it was 7.73.

Consider `CS(=O)(=O)N1CCN(Cc2ccc(-c3ccc4ncnc(Nc5ccc(OCc6cccc(F)c6)c(Cl)c5)c4c3)o2)CC1`, for which the results for the pIC50 in data set [1] and in data set [2] were 7.70 and 7.22, respectively.

For the compound `Cc1ccc(S(=O)(=O)O)cc1.O=S(=O)(CCNCc1ccc(-c2ccc3ncnc(Nc4ccc(OCc5cccc(F)c5)c(Cl)c4)c3c2)o1)CC(F)(F)F`, the values for the inhibition in vivo at 200 mg/kg with NCI-N87 [3] and with SK-OV-3 were 46.9% and 45.2%, respectively. Also, the Activity entry in the data set on Mus musculus [4], in the data set on Mus musculus [5], in the data set with Mus musculus [6], in the data set with Mus musculus [7], with Mus musculus [8] and in the data set with Mus musculus [9] was “Non-toxic” throughout. The pIC50 with BT-474 was 7.58; in the data set with NCI-N87 [10], 7.29; in data set [1], 8.07; in [2] it was 7.68. Moreover, in data set [11], the solubility was 16.7 µg/mL.

For the compound `C[S+]([O-])CCNCc1ccc(-c2ccc3ncnc(Nc4ccc(OCc5cccc(F)c5)c(Cl)c4)c3c2)o1.Cc1ccc(S(=O)(=O)O)cc1` (stereo unspecified), in the data set on Rattus norvegicus [12], the “beta t1/2” value came to 2.64 h. In [13], the half-life is 2.32 h. In addition, the MRT with Rattus norvegicus [14] is 5.88 h; in data set [15], 5.38 h. The AUC in the data set with Rattus norvegicus [16] worked out at 4309 ng·h/mL. The total exposure AUC(0-inf) in data set [17] was 53200 ng·h/mL. In the data set with Rattus norvegicus [18], the AUCt came out at 4295 ng·h/mL. This compound also showed an AUC(0-t) in [19] of 50300 ng·h/mL. The results for the Cmax (with Rattus norvegicus [20]; in data set [21]) were 645 ng/mL and 8880 ng/mL, respectively. Moreover, the Tmax with Rattus norvegicus [22] was 4.5 h; in data set [23] it was 3.5 h.

Consider `CS(=O)(=O)CCNCc1ccc(-c2ccc3ncnc(Nc4ccc(OCc5cccc(F)c5)c(Cl)c4)c3c2)o1.Cc1ccc(S(=O)(=O)O)cc1.Cc1ccc(S(=O)(=O)O)cc1.O` [LAPATINIB DITOSYLATE], for which the half-life in data set [13] was 1.91 h. Also, the MRT in data set [15] is 5.52 h. Further, the AUC(0-inf) in data set [17] came to 26900 ng·h/mL. The same compound had an area under the curve AUC(0-t) in [19] of 26900 ng·h/mL. In data set [21], this compound came in with a maximum concentration (Cmax) of 3900 ng/mL. Further, the Tmax in data set [23] worked out at 2.5 h. Also, the inhibition in vivo at 200 mg/kg with NCI-N87 [3] is 89.7%; with SK-OV-3, 78.8%. Further, the negative logarithm of the IC50 (pIC50) in the data set with BT-474 is 7.43; in the data set on NCI-N87 [10] it was 7.34. In addition, the solubility in data set [11] stood at 7 µg/mL.

Turning to `CN1CCN(C(=O)c2ccc(-c3ccc4ncnc(Nc5ccc(OCc6cccc(F)c6)c(Cl)c5)c4c3)o2)CC1`, the negative-log IC50 (pIC50) in data set [1] is 7.27; in data set [2], 6.63.

With `Fc1cccc(COc2ccc(Nc3ncnc4ccc(-c5ccc(CN6CCOCC6)o5)cc34)cc2Cl)c1`, the pIC50 in the data set on BT-474 is 7.07; in the data set with NCI-N87 [10], 7.20; in data set [1], 7.88; in [2], 7.59.

The term pIC50 denotes the IC50 on a negative log10 scale, so that one unit is a factor of ten. A high value points to a low IC50. In general, solubility refers to how much of the substance goes into solution per volume. The MRT is the average time that molecules of a dose stay in the body. Broadly, the AUC is the area under the concentration-time curve, a measure of exposure. For orientation: AUC(0-inf) means total exposure, with the tail of the curve extrapolated. Usually AUC(0-t) stands for the area under the concentration-time curve up to a stated or last time point. Lower therefore signals low exposure. Usually Cmax stands for the maximum level reached in the sampled fluid or tissue. Usually Tmax stands for the time at which the peak concentration occurs.
